PMI act satM6P = activators of human phosphomannose isomerase at near-saturating mannose 6-phosphate; P34949; coupled PMI enzyme assay, resazurin fluorescence, 20 min; active compounds read high; 1 = untreated enzyme, 0 = substrate-free blank; activation factor at 20 µM; 190,000 tested, 0.34% active; AID 1216;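 active = activation factor of 2 or more at 20 µM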
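Technique: Diaphorase-driven resazurin-to-resorufin fluorescence, excitation 544, emission 590 nm | Assay system: Human PMI in coupled enzyme assay | Times: Enzyme reaction with compound 20 min at room temperature | Medium: HEPES-buffered pH 7.4 with magnesium and detergent | Reagent: Mannose-6-phosphate 1.0 mM (near-saturating) plus 0.22 mM NADP+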
Diaph inh CS = counter-screen for diaphorase-based assays: diaphorase inhibitors and chemical oxidizers; inhibition, % at 20 µM; AID 1217; diaphorase resazurin-to-resorufin fluorescence, NADH, 16 min; bacterial (C. kluyveri) enzyme, not human; 190,000 tested, 0.69% active;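 active = primary screen inhibition at 20 µM above a set limit, cut at about 50% in these data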
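Detection: fluorescence of resorufin formed from resazurin, Ex 544/Em 590 nm; test system: Clostridium kluyveri diaphorase enzyme; amount: 0.14 U/mL diaphorase, enzyme working solution; times: 16-min room-temperature incubation before reading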
FLuc inh counter = Photinus pyralis luciferase inhibition counter-screen; ATPLite firefly luciferase biochemical luminescence, 10 min; inhibition, % at 10 µM; 200,000 tested, 1.5% active;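 active = inhibition above about 50% when tested at 10 µM, limit read from the data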
Target sequence (P08659 whole entry, looked up): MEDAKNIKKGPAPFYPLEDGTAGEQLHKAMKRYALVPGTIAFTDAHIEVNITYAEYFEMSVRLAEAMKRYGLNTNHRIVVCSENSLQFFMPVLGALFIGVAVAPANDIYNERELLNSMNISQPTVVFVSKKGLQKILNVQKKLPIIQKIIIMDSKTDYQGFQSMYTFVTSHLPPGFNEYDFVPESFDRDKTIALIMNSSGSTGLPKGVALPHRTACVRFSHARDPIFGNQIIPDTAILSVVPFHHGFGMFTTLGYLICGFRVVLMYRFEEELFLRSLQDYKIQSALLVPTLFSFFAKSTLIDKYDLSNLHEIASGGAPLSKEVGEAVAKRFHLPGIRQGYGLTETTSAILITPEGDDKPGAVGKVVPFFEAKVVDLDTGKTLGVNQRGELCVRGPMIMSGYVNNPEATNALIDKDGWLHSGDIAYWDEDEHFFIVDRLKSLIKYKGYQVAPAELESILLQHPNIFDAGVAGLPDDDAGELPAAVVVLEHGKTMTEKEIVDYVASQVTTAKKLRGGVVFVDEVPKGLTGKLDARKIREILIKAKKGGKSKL
Diaphorase act = counter-screen for diaphorase-based assays: diaphorase activators and chemical reducers. Diaphorase/resazurin coupled assay, resorufin fluorescence, 16 min; active compounds read high; 1 = vehicle wells, 0 = NADH-free wells. activation factor at 20 µM. 190,000 tested, 0.005% active;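 active = diaphorase activity raised at least twofold by the compound at 20 µM; inactive = activation factor below 2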
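Material: Clostridium kluyveri diaphorase, purified enzyme; Quantity: enzyme 0.07 U/mL final; Medium: HEPES pH 7.4 buffer with MgCl2 and Tween 20; Dosing: single compound dose of 20 µM, 1% DMSO final; Schedule: 16 min reaction at room temperature; Measured by: red resorufin fluorescence at 544/590 nm excitation/emission.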
FLuc stim CS = firefly luciferase counter-screen for stimulation assays; ATPlite luciferase biochemical, luminescence, 10 min; 0 = ATP-free wells, 1 = DMSO control; P08659; activation factor at 10 µM; 200,000 tested, under 10 active;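 active = luciferase activation factor, scaled between plate controls, of at least 2 with compound at 10 µM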
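Material: Luciferase/luciferin reagent mix; Doses: test compounds dosed from 2 mM stocks in 100% DMSO; Schedule: 10 min incubation after luciferase reagent addition, room temperature; Measured by: luminescence from luciferase reaction; Read-out: luminescence gain marking luciferase activators.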
PMI act = activators of human phosphomannose isomerase | P34949 | purified human PMI, coupled resazurin fluorescence, 20 min; active compounds read high; 1 = vehicle control, 0 substrate-free wells | activation factor at 20 µM | 190,000 tested, 0.005% active | AID 1214;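 active = activation factor of 2 or more at 20 µM, relative to plate controls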
Large screens that a line does not name were inactive. The list is not random: actives were taken first. Their share in the collection is about 2.5%.

Oc1ccc(F)c2cccnc12	Diaph inh CS 50
CC(C)c1nc2oc3c(NCC4CCCO4)ncnc3c2c2c1COC(C)(C)C2 (configuration not stated)	Diaph inh CS 90
CCCOC1OC(=O)c2c1ccc(OC)c2OC (configuration not stated)	none
CCCCCCCC(=O)N/N=C/c1cccnc1	none
O=C1/C(=C\c2ccc3ccccc3c2)CCCc2ccccc21	FLuc inh counter 52
O=C(N/N=C/c1ccc(F)cc1)c1ccccc1	FLuc inh counter 75
CCOc1ccc2nc(NC(=O)Nc3cccs3)sc2c1	FLuc inh counter 67
O=C(CSc1nc2ccccc2s1)Nc1ccc2c(c1)oc1ccccc12	none
COc1cccc(CN(C)C(=S)Nc2cccc(C)c2)c1	none
CC(=O)NC(NC(C)=O)c1cccc(OCc2ccccc2)c1	none
O=C(O)C1Nc2c(O)cc(Cl)c([N+](=O)[O-])c2C2C=CCC12 (configuration not stated)	PMI act satM6P 2.2, Diaph inh CS 71
COc1ccc(OCCC(=O)OCC(=O)NCCC2=CCCCC2)cc1	none
O=C(Nc1ccc(F)cc1F)c1cc(-c2ccco2)on1	none
Cc1cc(C)c2nc3s/c(=C/c4ccccc4)c(=O)n3c2c1	none
C=CCn1c(C)cc(C2=NNC(=NCc3ccccc3)SC2)c1C	none
Cc1nc(C(F)(F)F)c(C(=O)N/N=C(\N)c2ccccn2)s1	none
CCC1Oc2ccc(C)cc2N(CC(=O)N(Cc2ccncc2)Cc2ccco2)C1=O (configuration not stated)	none
C/C(=N/OC(=O)c1ccc(C)cc1)c1cccs1	FLuc inh counter 98
CC(C)NC(=S)N1CCn2c(nc3ccccc32)C1	none
O=C(CSc1nnc(NC(=O)c2ccccc2F)s1)Nc1ccccc1F	FLuc inh counter 89
CCCn1ncc([C@@H]2C[C@H]3CN(Cc4cccc(Cl)c4)C(=O)[C@]34CCCN24)c1C	Diaph inh CS 60
O=C(CSc1nnc(CCCN2C(=O)c3cccc4cccc(c34)C2=O)n1-c1ccccc1)NCCCN1CCOCC1	Diaph inh CS 55
Cc1cc(N/N=C/c2ccc(Cl)cc2)nc(NCc2ccccc2)n1	none
CCc1nnc(NC(=O)c2nc3nc(C)cc(C)n3n2)s1	none
COCCn1c(C)cc(C2=NNC(=Nc3ccccc3)SC2)c1C	FLuc inh counter 88
CN(C)c1cc(N/N=C\c2ccccc2)nc(N(C)C)n1	Diaph inh CS 52
CS(=O)(=O)N(CC(=O)Nc1cccc(Cl)c1Cl)c1ccccc1	none
CCOc1ccc2nc(NC(=O)CN3CCOCC3)sc2c1	FLuc inh counter 61
CCN1CCN(C(=O)CCc2ccc(S(=O)(=O)NCCc3ccccc3)cc2)CC1	none
CCCOc1ccc(/C=c2\sc3nc(-c4ccco4)nn3c2=O)cc1OCC	none
Brc1ccc(-c2nn3c(-c4ccco4)nnc3s2)o1	PMI act satM6P 2
CC1CCCCN1c1nnc(NC(=O)Cn2c(=O)oc3ccccc32)s1 (configuration not stated)	Diaph inh CS 62
CC(=O)N1CCN(C(=S)Nc2ccc(SC(F)F)cc2)CC1	none
CC(C)(C)c1ccc(/C=N/NC(=O)c2ccccn2)cc1	FLuc inh counter 93
CCc1ccc(-c2cc(C(F)(F)F)n3nc(C(=O)Nc4c(C)nn(Cc5ccc(F)cc5)c4C)cc3n2)s1	none
Oc1[nH]c2ccccc2c1N=Nc1ccc(F)cc1	none
COc1ccccc1N1Cc2ccccc2C1	none
COc1ccc(C(=O)Nc2nnc(-c3ccco3)s2)cc1	FLuc inh counter 62
Cc1cc(N/N=C/c2ccccc2)nc(NCc2ccccc2)n1	FLuc inh counter 76
CN1C=CC(=C2C(=O)c3ccccc3C2=O)C=C1	FLuc inh counter 75
Cc1ccc(-c2noc(-c3ccccc3F)n2)cc1	FLuc inh counter 57
O=C(Nc1nc2c(F)cc(F)cc2s1)c1ccccn1	FLuc inh counter 66
O=C(Nc1ccc(N2CCOCC2)cc1)c1ccncc1	none
CCCCC(C(=O)NCCC(C)C)N(CCCN1CCOCC1)C(=O)c1snc(C(N)=O)c1N (configuration not stated)	none
Cc1cccc(C(=O)NC2C(=O)NNC2c2ccc(Cl)cc2)c1 (configuration not stated)	Diaph inh CS 52
CC(=O)N1CCC(N(CCN2CCOCC2)C(=S)Nc2ccccc2C)CC1	none
CC1CCC/C(=N/Nc2nc3ccccc3s2)C1 (configuration not stated)	FLuc inh counter 72
O=C(N/N=C/c1ccc(F)cc1)c1cc(-c2ccco2)nc2ccccc12	none
COc1cccc(NC(=O)c2ccc(CN3CCOCC3)cc2)c1	FLuc inh counter 51
Cc1cccc(C(=O)NNC(=O)c2ccccc2)c1	none
Cc1noc(C)c1S(=O)(=O)N1CCC(C(=O)Nc2ccc(OC(F)(F)F)cc2)CC1	none
CCN(CC)c1ccc(/C=c2\sc3nc4ccccc4n3c2=O)c(O)c1	none
Oc1ccc(CNc2ccccc2F)c2cccnc12	Diaph inh CS 89
O=[N+]([O-])c1cc2c(cc1C=Nc1ccccc1)OCO2	Diaph inh CS 53
Cc1ccccc1-n1c(C)nnc1SCC(=O)N(C)C1CCS(=O)(=O)C1 (configuration not stated)	none
Cc1ccc(-c2nc3c(c(=O)c4ccccc4n3C)c(=O)n2-c2ccccc2)cc1	Diaph inh CS 53
C=CCn1c(SC2CCOC2=O)nc2scc(C3CC3)c2c1=O (configuration not stated)	none
O=C1c2cccc3c(N4CCCCC4)ccc(c23)C(=O)N1c1cccc(O)c1	Diaph inh CS 60
O=C(Nc1nnc(SCC(=O)N2CCOCC2)s1)c1ccccc1Cl	FLuc inh counter 85
Cc1ccc(CNC(=O)C2CC(c3cccc([N+](=O)[O-])c3)=NO2)o1 (configuration not stated)	none
O=C(N/N=C/c1cccc(F)c1)c1ccc(Cl)cc1	FLuc inh counter 58
NNC(=O)c1cc2c(s1)CCCCCC2	none
C=CCc1c(C)nc(-c2ccccc2)nc1N/N=C/c1ccncc1	FLuc inh counter 53
NC(=S)NNc1cccc2cccnc12	Diaph inh CS 72
CC(C)(C)c1ccc(C(=O)Nc2ncn[nH]2)cc1	none
Cc1cc2nc3c(=O)[nH]c(=O)[nH]c3nc2c([N+](=O)[O-])c1N	Diaph inh CS 65
O=C(CCS(=O)(=O)Cc1ccc(Cl)cc1)NCCc1ccccc1	none
Oc1[nH]c2ccccc2c1N=Nc1nc2ccccc2s1	FLuc inh counter 54
Cc1ccc2[nH]c(=O)c(C(c3nnnn3CC3CCCO3)N3CCc4ccccc4C3)cc2c1 (configuration not stated)	Diaph inh CS 63
Cc1csc(NC(=O)c2ccco2)n1	none
COC(=O)c1cc(OC)c(OC)cc1NC(=S)N1CCN(Cc2ccccc2)CC1	none
Cc1ccc(Nc2nc(-c3ccc(O)c(O)c3)cs2)nc1	Diaph inh CS 83

Bioassay records as filed in PubChem BioAssay.
